# According to ChEMBL document CHEMBL1165950, “Design and synthesis of new potent anticancer pyrazoles with high FLT3 kinase inhibitory selectivity” (Bioorg Med Chem, 2010):
# Experiments:
# Format in all cases: functional
# EKVX = assay: Cytotoxicity against human EKVX cells assessed as cell growth at 1 uM after 48 hrs by sulforhodamine B assay; conditions: read-out: Activity
# NCI-H23 = assay: Cytotoxicity against human NCI-H23 cells assessed as cell growth at 1 uM after 48 hrs by sulforhodamine B assay; conditions: NCI-H23, 48 h, read-out: Activity
# IGROV-1 = assay: Cytotoxicity against human IGROV1 cells assessed as cell growth at 10 uM; conditions: read-out: Activity
# In short: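 Single-dose NCI-60 screen at 10 µM. Cells were grown in RPMI 1640 with 5% FBS and 2 mM L-glutamine, then treated for 48 h at 37 °C. Protein was measured by SRB staining with absorbance at 515 nm. Percentage growth was recorded, and inhibition percentage was calculated as 100 minus growth percentage.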
# SK-OV-3 [1] = assay: Cytotoxicity against human SKOV3 cells assessed as cell growth at 10 uM; conditions: read-out: Activity
# In short: (§1)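 NCI-60 screen: cells grown in RPMI 1640 with 5% FBS and 2 mM L-glutamine, plated at 5000–40,000 cells/well according to doubling time, and preincubated 24 h at 37 °C, 5% CO2. The single 10 µM dose (DMSO stock) was added, then incubated 48 h. Cells were TCA-fixed and stained with 0.4% SRB, read at 515 nm, and growth % calculated against time-zero and control plates.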
# RXF 393 = assay: Cytotoxicity against human RXF393 cells assessed as cell growth at 10 uM; conditions: read-out: Activity; in short: as §1
# TK-10 = assay: Cytotoxicity against human TK10 cells assessed as cell growth at 10 uM; conditions: read-out: Activity; in short: as §1
# MOLT-4 = assay: Cytotoxicity against human MOLT4 cells assessed as cell growth at 0.01 uM after 48 hrs by sulforhodamine B assay; conditions: MOLT-4, 48 h, read-out: Activity
# HOP-62 = assay: Cytotoxicity against human HOP62 cells assessed as cell growth at 0.01 uM after 48 hrs by sulforhodamine B assay; conditions: HOP-62, 48 h, read-out: Activity
# HCC 2998 = assay: Cytotoxicity against human HCC2998 cells assessed as cell growth at 0.01 uM after 48 hrs by sulforhodamine B assay; conditions: HCC 2998, 48 h, read-out: Activity
# SW-620 = assay: Cytotoxicity against human SW620 cells assessed as cell growth at 0.01 uM after 48 hrs by sulforhodamine B assay; conditions: SW-620, 48 h, read-out: Activity
# CCRF-CEM = assay: Growth inhibition of human CCRF-CEM cells after 48 hrs by sulforhodamine B assay
# In short: (§2)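 NCI five-dose SRB assay in RPMI 1640 with 5% FBS and 2 mM L-glutamine. Cells were preincubated 24 h, then exposed 48 h at 37 °C to five concentrations (10-fold or half-log serial dilutions from DMSO stocks). TCA fixation, SRB staining, and absorbance at 515 nm followed. IC50 was taken where [(Ti−Tz)/(C−Tz)]×100 = 50, with Tz as time-zero cell density.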
# CAKI-1 = assay: Cytotoxicity against human Caki1 cells assessed as cell growth at 0.001 uM after 48 hrs by sulforhodamine B assay; conditions: CAKI-1, 48 h, read-out: Activity
# UO-31 = assay: Cytotoxicity against human UO31 cells assessed as cell growth at 0.001 uM after 48 hrs by sulforhodamine B assay; conditions: UO-31, 48 h, read-out: Activity
# HCT-116 = assay: Growth inhibition of human HCT116 cells after 48 hrs by sulforhodamine B assay; conditions: HCT-116, 48 h; for CC50: read-out: LC50 (the source's name)
# In short: (§3)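 NCI 60-cell screen, five-dose mode. Cells grown in RPMI 1640 with 5% FBS and 2 mM L-glutamine and plated at 5000-40,000 cells/well according to doubling time. After 24 h preincubation, a Tz plate was TCA-fixed. Five concentrations (10-fold or 1/2 log dilutions) were applied for 48 h at 37 °C. SRB staining read at 515 nm. IC50 taken from [(Ti-Tz)/(C-Tz)]×100 = 50.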
# Malme-3M [2] = assay: Growth inhibition of human MALME-3M cells after 48 hrs by sulforhodamine B assay; conditions: for CC50: read-out: LC50 (the source's name); in short: as §3
# M14 = assay: Growth inhibition of human M14 cells after 48 hrs by sulforhodamine B assay; conditions: M14, 48 h; in short: as §3
# OVCAR-4 = assay: Growth inhibition of human OVCAR4 cells after 48 hrs by sulforhodamine B assay; conditions: OVCAR-4, 48 h; for CC50: read-out: LC50 (the source's name); in short: as §3
# A498 = assay: Growth inhibition of human A498 cells after 48 hrs by sulforhodamine B assay; conditions: A498, 48 h; in short: as §2
# SN12C = assay: Growth inhibition of human SN12C cells after 48 hrs by sulforhodamine B assay; in short: as §3
# SK-OV-3 [3] = assay: Cytotoxicity against human SKOV3 cells assessed as cell growth at 1 uM after 48 hrs by sulforhodamine B assay; conditions: SK-OV-3, 48 h, read-out: Activity
# MDA-MB-231 = assay: Cytotoxicity against human MDA-MB-231 cells assessed as cell growth at 1 uM after 48 hrs by sulforhodamine B assay; conditions: MDA-MB-231, 48 h, read-out: Activity
# [4] = Cytotoxicity against human Hs 578T cells assessed as cell growth at 1 uM after 48 hrs by sulforhodamine B assay; conditions: read-out: Activity
# NCI-H322M [5] = assay: Cytotoxicity against human NCI-H322M cells assessed as cell growth at 10 uM; conditions: read-out: Activity; in short: as §1
# NCI-H322M [6] = assay: Cytotoxicity against human NCI-H322M cells assessed as cell growth at 10 uM after 48 hrs by sulforhodamine B assay; conditions: read-out: Activity
# SNB-75 = assay: Cytotoxicity against human SNB75 cells assessed as cell growth at 10 uM after 48 hrs by sulforhodamine B assay; conditions: SNB-75, 48 h, read-out: Activity
# Malme-3M [7] = assay: Cytotoxicity against human MALME-3M cells assessed as cell growth at 10 uM after 48 hrs by sulforhodamine B assay; conditions: read-out: Activity
# OVCAR-8 = assay: Cytotoxicity against human OVCAR8 cells assessed as cell growth at 10 uM after 48 hrs by sulforhodamine B assay; conditions: OVCAR-8, 48 h, read-out: Activity
# SK-OV-3 [8] = assay: Cytotoxicity against human SKOV3 cells assessed as cell growth at 10 uM after 48 hrs by sulforhodamine B assay; conditions: SK-OV-3, 48 h, read-out: Activity
# BT-549 = assay: Cytotoxicity against human BT549 cells assessed as cell growth at 10 uM after 48 hrs by sulforhodamine B assay; conditions: BT-549, 48 h, read-out: Activity
# In short: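 NCI-60 five-dose screen. Cells were grown in RPMI 1640 with 5% FBS and 2 mM L-glutamine, plated at 5000–40,000 cells/well and preincubated for 24 h. Time-zero plates were TCA-fixed. DMSO-solubilized drug was added at five concentrations (10-fold or ½-log serial dilutions) for 48 h at 37 °C, 5% CO2. Cells were TCA-fixed, stained with 0.4% SRB and read at 515 nm. Percent growth used time-zero, control and test absorbances.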
smiles,measurement,setting,value
Cc1cc(O)cc(-c2nn(CC#N)cc2-c2ccnc(-c3ccc(Oc4ccccc4)cc3)c2)c1,growth at 1 µM,EKVX,-4%
same,growth at 1 µM,NCI-H23,-64%
same,growth at 10 µM,IGROV-1,72.2%
same,growth at 10 µM,SK-OV-3 [1],89.6%
same,growth at 10 µM,RXF 393,24.6%
same,growth at 10 µM,TK-10,47.2%
same,growth at 0.01 µM,MOLT-4,93%
same,growth at 0.01 µM,HOP-62,108%
same,growth at 0.01 µM,HCC 2998,89%
same,growth at 0.01 µM,SW-620,88%
same,GI50,CCRF-CEM,2.85 µM
same,LC50,CCRF-CEM,> 100 µM
same,TGI,CCRF-CEM,> 100 µM
same,growth at 0.001 µM,CAKI-1,101%
same,growth at 0.001 µM,UO-31,91%
same,GI50,HCT-116,1.56 µM
same,TGI,HCT-116,2.9 µM
same,CC50,HCT-116,5.38 µM
same,GI50,Malme-3M [2],1.81 µM
same,TGI,Malme-3M [2],3.58 µM
same,CC50,Malme-3M [2],7.12 µM
same,GI50,M14,1.7 µM
same,TGI,M14,3.12 µM
same,CC50,M14; read-out: LC50 (the source's name),5.73 µM
same,GI50,OVCAR-4,4.56 µM
same,TGI,OVCAR-4,16 µM
same,CC50,OVCAR-4,48.6 µM
same,GI50,A498,3.87 µM
same,LC50,A498,44.1 µM
same,TGI,A498,16.7 µM
same,GI50,SN12C,1.8 µM
same,LC50,SN12C,9.01 µM
same,TGI,SN12C,4.02 µM
same,growth at 1 µM,SK-OV-3 [3],63%
same,growth at 1 µM,MDA-MB-231,-13%
same,growth at 1 µM,[4],-23%
same,growth at 10 µM,NCI-H322M [5],80.7%
same,growth at 10 µM,NCI-H322M [6],-89%
same,growth at 10 µM,SNB-75,-98%
same,growth at 10 µM,Malme-3M [7],-72%
same,growth at 10 µM,OVCAR-8,-88%
same,growth at 10 µM,SK-OV-3 [8],-99%
same,growth at 10 µM,BT-549,-81%
COc1cc(C)cc(-c2nn(CC#N)cc2-c2ccc(-c3cccc(C(C)=O)c3)nc2)c1,growth at 1 µM,EKVX,24%
same,growth at 1 µM,NCI-H23,17%
same,growth at 10 µM,IGROV-1,34.6%
same,growth at 10 µM,SK-OV-3 [1],10.1%
same,growth at 10 µM,RXF 393,-51%
same,growth at 10 µM,TK-10,27.3%
same,growth at 0.01 µM,MOLT-4,100%
same,growth at 0.01 µM,HOP-62,83%
same,growth at 0.01 µM,HCC 2998,87%
same,growth at 0.01 µM,SW-620,91%
same,GI50,CCRF-CEM,2.61 µM
same,LC50,CCRF-CEM,> 100 µM
same,TGI,CCRF-CEM,> 100 µM
same,growth at 0.001 µM,CAKI-1,101%
same,growth at 0.001 µM,UO-31,86%
same,GI50,HCT-116,2.33 µM
same,TGI,HCT-116,10.6 µM
same,CC50,HCT-116,87.4 µM
same,GI50,Malme-3M [2],3.76 µM
same,TGI,Malme-3M [2],96.4 µM
same,CC50,Malme-3M [2],> 100 µM
same,GI50,M14,1.17 µM
same,TGI,M14,3.3 µM
same,GI50,OVCAR-4,3.76 µM
same,TGI,OVCAR-4,> 100 µM
same,CC50,OVCAR-4,> 100 µM
same,GI50,A498,1.08 µM
same,LC50,A498,72.5 µM
same,TGI,A498,5.14 µM
same,GI50,SN12C,6.08 µM
same,LC50,SN12C,> 100 µM
same,TGI,SN12C,> 100 µM
same,growth at 1 µM,SK-OV-3 [3],-4%
same,growth at 1 µM,MDA-MB-231,13%
same,growth at 1 µM,[4],-43%
same,growth at 10 µM,NCI-H322M [5],64.8%
same,growth at 10 µM,NCI-H322M [6],-10%
same,growth at 10 µM,SNB-75,-36%
same,growth at 10 µM,Malme-3M [7],-1%
same,growth at 10 µM,OVCAR-8,-11%
same,growth at 10 µM,SK-OV-3 [8],-36%
same,growth at 10 µM,BT-549,-24%
